From publication PMC6448791 (Journal of natural products, 2017)
pIC50: −log10 of the molar value. Where “and” joins values, the source holds several entries; their conditions need not be identical. Identical values can stand only once. Like-named read-outs stand apart in the source and are kept apart here.

Columns and labels:
[1] = system: SMMC-771 (hepatocellular carcinoma); assay: MTT cytotoxicity assay, SMMC-7721; type: cell-based, human
Outline: (§1)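 Cells kept in RPMI-1640 with 10% FBS, penicillin and streptomycin at 37 °C under 5% CO2. Seeded at 5 × 10^4 cells/mL and pre-incubated 24 h. Exposed to test compound at preset concentrations for 48 h. MTT (0.5 mg/mL) added for 4 h, formazan dissolved in DMSO, A490 read. Inhibition % = (ODc − ODt)/ODc × 100. Cisplatin as positive control.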

[2] = system: BGC-823 (gastric carcinoma); assay: MTT cytotoxicity assay, BGC-823; type: cell-based, human
Outline: as §1

rabbit erythrocytes = assay: Hemolytic assay; type: cell-based; conditions: for fold lower hemolytic toxicity than 1: HD50 relative to compound 1, rabbit erythrocytes; for HD50 (concentration inducing 50% of erythrocyte hemolysis): 37 °C, 60 min, PBS pH 7.4
[3] = system: A549 human lung cancer cell line; assay: SRB cytotoxicity assay, A549; type: cell-based
[4] = system: all five tested human cancer cell lines; assay: SRB cytotoxicity, all five tested human cancer cell lines; type: cell-based; conditions: read-out: IC50 against all five tested human cancer cell lines
Outline: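 ATCC-sourced lines grown in RPMI-1640 with 10% FBS at 37 °C, 5% CO2. Seeded at 3–5 × 10^3 cells/well in medium already containing graded test compound, then 72 h exposure. Fixed with cold 50% TCA for 30 min, stained with 0.04% SRB for 30 min, bound dye taken up in 10 mM Tris base, A515 read.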

[5] = system: PARP, pro-caspase-3, pro-caspase-9, pro-caspase-8; assay: Western blot of apoptosis-related proteins; type: cell-based
Outline: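 A549 cells treated with test compound for 24 h beside untreated control. Lysed in 100 mM Tris-Cl pH 6.8, 4% SDS, 20% glycerol, 200 mM β-mercaptoethanol, 1 mM PMSF plus aprotinin, then spun 12000g for 15 min at 4 °C. Protein measured by BCA, run on 10–15% SDS-PAGE and moved to PVDF. Primary antibodies overnight at 4 °C, HRP secondary, ECL detection; lamin A probed.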

erythrocytes = conditions: cited from earlier work
[6] = Homo sapiens, SMMC-7721, read-out: IC50 SMMC-771
[7] = Homo sapiens, BGC-823, read-out: IC50 BGC-823
[8] = 24 h treatment, compared to controls
[9] = as the concentration of 14 increased

Molecule	pIC50 [1, 6]	pIC50 [2, 7]	HD50 (concentration inducing 50% of erythrocyte hemolysis) (rabbit erythrocytes; rabbit erythrocytes)	other results
C[C@@H]1O[C@@H](O[C@H]2[C@H](O[C@H]3CC[C@@]4(C)[C@@H](CC[C@]5(C)[C@@H]4C[C@H](O)[C@]46OC(=O)[C@@]7(CCC(C)(C)C[C@H]74)CC[C@]65C)[C@]3(C)CO)OC[C@H](O[C@@H]3O[C@H](CO)[C@@H](O)[C@H](O)[C@H]3O)[C@@H]2O)[C@H](O)[C@H](O)[C@H]1O [compound 11, 33β,12α,23-Trihydroxyolean-28-oic acid 28,13β-lactone-3-O-α-3L3-rhamnopyranosyl-(1→32)-[β-3D3-glucopyranosyl-(1→34)]-α-3L3-arabinopyranoside]	< 5.00	< 5.00	308 μM and 290−308 μM and 308 ± 24.2 μM	fold lower hemolytic toxicity than 1 (rabbit erythrocytes): ~50 fold
C[C@@H]1O[C@@H](O[C@H]2[C@H](O[C@H]3CC[C@@]4(C)[C@@H](CC[C@]5(C)[C@@H]4CC(=O)[C@@H]4[C@@H]6CC(C)(C)CC[C@]6(C(=O)O)CC[C@]45C)[C@]3(C)CO)OC[C@H](O[C@@H]3O[C@H](CO)[C@@H](O)[C@H](O)[C@H]3O)[C@@H]2O)[C@H](O)[C@H](O)[C@H]1O [compound 9, 3β,23-Dihydroxy-12-oxo-olean-28-oic acid-3-O-a-L-rhamnopyranosyl-(1→2)-[β-D-glucopyranosyl-(1→4)]-a-L-arabinopyranoside]	< 5.00	< 5.00	73.1 µM and 73.1 ± 9.0 µM	fold lower hemolytic toxicity than 1 (rabbit erythrocytes): at least 10 fold
CC1(C)CC[C@]2(C(=O)O)CC[C@]3(C)C(=CC[C@@H]4[C@@]5(C)CC[C@H](O)[C@@](C)(CO)[C@@H]5CC[C@]43C)[C@@H]2C1 [hederagenin, reference compound]			>200 µM	hemolytic toxicity (in words) (rabbit erythrocytes; rabbit erythrocytes): low hemolytic toxicity; cytotoxicity toward A549 cancer cells (in words) [3]: inactive
CCOC(=O)CNC(=O)[C@]12CCC(C)(C)C[C@H]1C1=CC[C@@H]3[C@@]4(C)CC[C@H](OC(C)=O)[C@@](C)(COC(C)=O)[C@@H]4CC[C@@]3(C)[C@]1(C)CC2 [compound 13, 3β,23-Diacetoxyolean-12-en-N-[glycineethyl ester]-28-formamide]			>500 µM	
CC1(C)CC[C@]2(C(=O)NCCCCCC(=O)O)CC[C@]3(C)C(=CC[C@@H]4[C@@]5(C)CC[C@H](O)[C@@](C)(CO)[C@@H]5CC[C@]43C)[C@@H]2C1 [compound 18, 3β,23-Dihydroxyolean-12-en-28-(6-aminocaproic acid)oic acid amide]			>500 µM	
CCOC(=O)CCCNC(=O)[C@]12CCC(C)(C)C[C@H]1C1=CC[C@@H]3[C@@]4(C)CC[C@H](OC(C)=O)[C@@](C)(COC(C)=O)[C@@H]4CC[C@@]3(C)[C@]1(C)CC2 [compound 14, 3β,23-Diacetoxyolean-12-en-N-[4-aminobutanoic acid ethyl ester]-28-formamide]			>500 µM	pIC50 [4]: 5.07 to 5.55; expression of pro-caspase-3 [5, 8]: decreased; expression of pro-caspase-8 [5, 8]: decreased; expression of pro-caspase-9 [5, 8]: decreased; expression of PARP [5, 9]: decreased; expression of cleaved PARP [5, 9]: increased
C[C@@H]1O[C@@H](O[C@H]2[C@H](O[C@H]3CC[C@@]4(C)[C@@H](CC[C@]5(C)[C@@H]4C(=O)C=C4[C@@H]6CC(C)(C)CC[C@]6(C(=O)NCC(=O)O)CC[C@]45C)[C@]3(C)CO)OC[C@H](O[C@@H]3O[C@H](CO)[C@@H](O)[C@H](O)[C@H]3O)[C@@H]2O)[C@H](O)[C@H](O)[C@H]1O [compound 7, 3β,23-Dihydroxy-11-oxo-olean-12-en-28-(glycine)oic acid-3-O-α-L-rhamnopyranosyl-(1→2)-[β-D-glucopyranosyl-(1→4)]-α-L-arabinopyranoside]	< 5.00	< 5.00	290−308 μM and 290 ± 27.0 μM	
CC1(C)CC[C@]2(C(=O)NCC(=O)O)CC[C@]3(C)C(=CC[C@@H]4[C@@]5(C)CC[C@H](O)[C@@](C)(CO)[C@@H]5CC[C@]43C)[C@@H]2C1 [compound 16, 3β,23-Dihydroxyolean-12-en-28-(glycine)oic acid amide]			>500 µM	
C[C@@H]1O[C@@H](O[C@H]2[C@H](O[C@H]3CC[C@@]4(C)[C@@H](CC[C@]5(C)[C@@H]4C(=O)C=C4[C@@H]6CC(C)(C)CC[C@]6(C(=O)O)CC[C@]45C)[C@]3(C)CO)OC[C@H](O[C@@H]3O[C@H](CO)[C@@H](O)[C@H](O)[C@H]3O)[C@@H]2O)[C@H](O)[C@H](O)[C@H]1O [compound 4, 3β,23-Dihydroxy-11-oxo-olean-12-en-28-oic acid-3-O-α-L-rhamnopyranosyl-(1→2)-[β-D-gluco-pyranosyl-(1→4)]-α-L-arabinopyranoside]	< 5.00	< 5.00	239 µM and 239 ± 22.2 µM	
hederagenin 3-O-α-L-rhamnopyr-anosyl-(1→2)-[β-D-glucopyranosyl-(1→4)]-α-L-arabinopyrano-side [compound 1]			6.3 µM and 6.3 ± 0.58 µM	pIC50 ([1]; read-out: IC50 SMMC-771, MTT assay): 5.36; pIC50 ([2]; read-out: IC50 BGC-823, MTT assay): 5.14; HD50 (hemolytic toxicity) (erythrocytes): 6.3 µM
C[C@@H]1O[C@@H](O[C@H]2[C@H](O[C@H]3CC[C@@]4(C)[C@@H](CC[C@]5(C)[C@@H]4CC(=O)[C@]46OC(=O)[C@@]7(CCC(C)(C)C[C@H]74)CC[C@@]56C)[C@]3(C)CO)OC[C@H](O[C@@H]3O[C@H](CO)[C@@H](O)[C@H](O)[C@H]3O)[C@@H]2O)[C@H](O)[C@H](O)[C@H]1O [compound 10, 3β,23-Dihydroxy-12-oxo-olean-28-oic acid-28,13β-lactone-3-O-α-L-rhamnopyranosyl-(1→2)-[β-D-glucopyranosyl-(1→4)]-α-L-arabinopyranoside]	< 5.00	< 5.00	290 μM and 290−308 μM and 290 ± 25.5 μM	fold lower hemolytic toxicity than 1 (rabbit erythrocytes): ~50 fold
CCOC(=O)CCCCCNC(=O)[C@]12CCC(C)(C)C[C@H]1C1=CC[C@@H]3[C@@]4(C)CC[C@H](OC(C)=O)[C@@](C)(COC(C)=O)[C@@H]4CC[C@@]3(C)[C@]1(C)CC2 [compound 15, 3β,23-Diacetoxyolean-12-en-N-[6-aminocaproic acid ethyl ester]-28-formamide]			>500 µM	
CC(=O)OC[C@@]1(C)[C@@H]2CC[C@]3(C)[C@H](CC=C4[C@@H]5CC(C)(C)CC[C@]5(C(=O)O)CC[C@]43C)[C@@]2(C)CC[C@@H]1OC(C)=O [compound 12, 3β,23-Diacetoxyolean-12-en-28-oic acid]			>500 µM	
CC1(C)CC[C@]2(C(=O)NCCCC(=O)O)CC[C@]3(C)C(=CC[C@@H]4[C@@]5(C)CC[C@H](O)[C@@](C)(CO)[C@@H]5CC[C@]43C)[C@@H]2C1 [compound 17, 3β,23-Dihydroxyolean-12-en-28-(4-aminobutanoic acid)oic acid amide]			>500 µM	
